According to ChEMBL document CHEMBL1772946, “Identification and initial SAR of silybin: an Hsp90 inhibitor” (Bioorg Med Chem Lett, 2011):
Activity calls are given as the source filed them. The calls are words filed in the database; no cut-off is given here.

Key:
[1] = tested on: SK-BR-3; assay: Antiproliferative activity against estrogen receptor-deficient human SKBR3 cells expressing HER2; type: functional
How it was run: (§1)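 Cell proliferation assay against SKBr3 (ER-negative, HER2-overexpressing) and MCF-7 (ER-positive) breast cancer cells. Values are mean ± standard deviation of at least two separate experiments, each performed in triplicate.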

[2] = tested on: MCF7; assay: Antiproliferative activity against human MCF7 cells expressing estrogen receptor; type: functional; how it was run: as §1
[3] = target: T1, Heat shock protein HSP90 (Homo sapiens) (UniProt P07900+P08238); assay: Inhibition of Hsp90 in human MCF7 cells assessed as Raf degradation after 24 hrs by Western blot analysis; type: cell-based
How it was run: (§2)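 MCF-7 breast cancer cells were treated for 24 h with a range of compound concentrations. Cell lysates were probed by Western blot for Her2, Raf, Akt and Hsp90, with actin as a non-client control.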

[4] = target: T1, Heat shock protein HSP90 (Homo sapiens); assay: Inhibition of Hsp90 in human MCF7 cells assessed as Her2 degradation after 24 hrs by Western blot analysis; type: cell-based; how it was run: as §2
[5] = target: T1, Heat shock protein HSP90 (Homo sapiens); assay: Inhibition of Hsp90 in human MCF7 cells assessed as degradation after 24 hrs by Western blot analysis
[6] = target: T1, Heat shock protein HSP90 (Homo sapiens); assay: Inhibition of Hsp90 in human MCF7 cells assessed as Akt degradation after 24 hrs by Western blot analysis; type: cell-based; how it was run: as §2
[7] = target: T2, Heat shock protein HSP 90 (Oryctolagus cuniculus) (UniProt P11500); conditions: 1 ug/ml
T2 sequence (whole entry): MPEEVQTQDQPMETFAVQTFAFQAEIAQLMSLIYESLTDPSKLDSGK

[8] = target: T2, Heat shock protein HSP 90 (Oryctolagus cuniculus); conditions: 1 ug/ml; remark: listed apart in the source
[9] = target: T1, Heat shock protein HSP90 (Homo sapiens); assay: Inhibition of Hsp90 in human MCF7 cells assessed as Akt degradation at 50 to 1000 uM by Western blot analysis; type: cell-based
[10] = target: T2, Heat shock protein HSP 90 (Oryctolagus cuniculus); assay: Inhibition of Hsp90-dependent maturation of [35S]-labeled His-tagged […] in rabbit reticulocyte lysate at 2 mM by anti-His-tag pull down assay
[11] = species on record: Oryctolagus cuniculus; assay: Inhibition of Hsp90/Cdc37 interaction with [35S]-labeled His-tagged […] in rabbit reticulocyte lysate at 2 mM by Western blot analysis
[12] = target: T1, Heat shock protein HSP90 (Homo sapiens); assay: Inhibition of Hsp90 in human MCF7 cells assessed as Hsp90 degradation at 50 to 1000 uM by Western blot analysis; type: cell-based
[13] = target: T2, Heat shock protein HSP 90 (Oryctolagus cuniculus); assay: Inhibition of Hsp90-dependent activation of [35S]-labeled His-tagged […] in rabbit reticulocyte lysate by anti-His-tag pull down assay
[14] = target: T1, Heat shock protein HSP90 (Homo sapiens); assay: Inhibition of Hsp90 in human MCF7 cells assessed as Her2 degradation at 50 to 1000 uM by Western blot analysis; type: cell-based
[15] = target: T1, Heat shock protein HSP90 (Homo sapiens); assay: Inhibition of Hsp90 in human MCF7 cells assessed as Raf degradation at 50 to 1000 uM by Western blot analysis; type: cell-based
[16] = target: T2, Heat shock protein HSP 90 (Oryctolagus cuniculus); assay: Inhibition of Hsp90-dependent activation of [35S]-labeled His-tagged […] in rabbit reticulocyte lysate at 2 mM by anti-His-tag pull down assay

SMILES | Activity [1] [µM] | Activity [2] [µM] | further results
COc1cc(C2Oc3cc(C4CC(=O)c5ccccc5O4)ccc3OC2CO)ccc1O (configuration not stated) | 16.25 | 13.66 | 
O=C1c2c(O)cc(O)cc2OC(c2ccc3c(c2)OC(c2ccc(O)cc2)C(CO)O3)C1O (configuration not stated) | 210.6 | 138.7 | 
COc1cc(C2Oc3cc(C4Oc5cccc(O)c5C(=O)C4O)ccc3OC2CO)ccc1O (configuration not stated) | 11.9 | 17.66 | 
COc1cc(C2Oc3cc(C4Oc5ccccc5C(=O)C4O)ccc3OC2CO)ccc1O (configuration not stated) | 11.12 | 13.42 | inhibition [3]: Dose-dependent effect; inhibition [4]: Dose-dependent effect; inhibition [5]: Dose-dependent effect; inhibition [6]: Dose-dependent effect
COc1cc(C2Oc3cc(/C=C/C(=O)c4c(O)cccc4O)ccc3OC2CO)ccc1O (configuration not stated) | 25.03 | 22.58 | 
COc1cc(C2Oc3cc([C@H]4Oc5cc(O)cc(O)c5C(=O)[C@@H]4O)ccc3OC2CO)ccc1O (stereo in doubt; 24) [SILIBININ] | 196.3 | 196.4 | 
COC1=C2C[C@@H](C)C[C@H](OC)[C@H](O)[C@@H](C)/C=C(\C)[C@H](OC(N)=O)[C@@H](OC)/C=C\C=C(/C)C(=O)NC(=CC1=O)C2=O |  |  | inhibition [7]: Active; inhibition [8]: Active
COc1cc(C2Oc3cc(/C=C/C(=O)c4c(O)cc(O)cc4O)ccc3OC2CO)ccc1O (configuration not stated) | 111.4 | 109.3 | 
COc1cc(C2Oc3cc(C4Oc5ccc(O)cc5C(=O)C4O)ccc3OC2CO)ccc1O (configuration not stated) | 13.41 | 17.8 | 
COc1cc(C2Oc3cc(C4Oc5cc(O)ccc5C(=O)C4O)ccc3OC2CO)ccc1O (configuration not stated) | 16.04 | 11.92 | 
COc1cc(C2Oc3cc(C4CC(=O)c5ccc(O)cc5O4)ccc3OC2CO)ccc1O (configuration not stated) | 41.91 | 41.58 | 
COc1cc(C2Oc3cc(C4CC(=O)c5c(O)cccc5O4)ccc3OC2CO)ccc1O (configuration not stated) | 47.73 | 50.32 | 
COc1cc(C2Oc3cc(/C=C/C(=O)c4ccccc4O)ccc3OC2CO)ccc1O (configuration not stated) | 19.87 | 12.07 | 
COc1cc(C2Oc3cc(/C=C/C(=O)c4ccc(O)cc4O)ccc3OC2CO)ccc1O (configuration not stated) | 37.14 | 16.91 | 
COc1cc(C2Oc3cc(/C=C/C(=O)c4cc(O)ccc4O)ccc3OC2CO)ccc1O (configuration not stated) | 35.84 | 12.17 | 
COc1cc(C2Oc3cc(C4CC(=O)c5cc(O)ccc5O4)ccc3OC2CO)ccc1O (configuration not stated) | 15.63 | 15.62 | inhibition [3]: Dose-dependent effect; inhibition [4]: Dose-dependent effect; inhibition [5]: Dose-dependent effect; inhibition [6]: Dose-dependent effect
COc1cc(C2Oc3cc([C@H]4Oc5cc(O)cc(O)c5C(=O)[C@@H]4O)ccc3OC2CO)ccc1O (stereo in doubt) |  |  | inhibition [9]: Active; inhibition [10]: Active; inhibition [11]: inactive; inhibition [12]: Active; inhibition [13]: Dose-dependent effect; inhibition [14]: Active; inhibition [15]: Active; inhibition [16]: Active
COc1cc(C2Oc3cc(C4CC(=O)c5c(O)cc(O)cc5O4)ccc3OC2CO)ccc1O (configuration not stated) | 101.2 | 104.2 | 
COc1cc(C2Oc3cc([C@H]4Oc5cc(O)cc(O)c5C(=O)[C@@H]4O)ccc3OC2CO)ccc1O (stereo in doubt) [SILIBININ] | 197 | 222.8 | 
